Published values pooled from the literature.
Protocols differ between the studies behind these lines.
TAOK2: Serine/threonine-protein kinase TAO2 (TAOK2, Homo sapiens, UniProt Q9UL54)
Fibroblast growth factor 14: Fibroblast growth factor 14 (Homo sapiens, UniProt Q92915)
RIOK2: Serine/threonine-protein kinase RIO2 (RIOK2, Homo sapiens, UniProt Q9BVS4)

SMILES	target	read-out	action	method	tested at	endpoint	result
Cc1cc(O)c(-c2ccc([C@@H](C)CN(C)C)cc2)c2c1[nH]c(=O)c1sccc12	TAOK2	enzyme activity	inhibitor	–	0.1 µM	inhibition	-4.37%
C1=C/COCc2cc(ccc2OCCN2CCCC2)Nc2nccc(n2)-c2cccc(c2)COC/1	Eukaryotic translation initiation factor 2-alpha kinase 1 (EIF2AK1, Homo sapiens, UniProt Q9BQI3)	binding	–	–	0.1 µM	remaining binding	87%
CC(=O)Nc1ccc(Oc2ccc3c(c2)C(=O)N(c2cc(C)ccc2C)C3=O)cc1	Fibroblast growth factor 14	binding	–	SPR	–	kon	69300 M⁻¹ s⁻¹
N#Cc1ccc(NC(=O)Nc2ccccc2)cc1	RIOK2	cell-free assay	–	competition with immobilised ligand	25 µM	remaining binding	68%
C#Cc1cnc(Nc2ccnc(CO)c2)nc1Nc1ccccc1S(C)(=O)=NC#N (stereo not shown)	RIOK2	cell-free assay	–	–	1 µM	remaining signal	100%
NC/C(=C\F)COc1cccc(Cn2c(=S)[nH]c(=O)c3[nH]cnc32)c1	Glucocorticoid receptor (NR3C1, Homo sapiens, UniProt P04150)	ligand displacement	–	radioligand	10 µM	inhibition	< 50%
CCN1/C(=C/C(C)=O)Sc2ccc(F)cc21	5-hydroxytryptamine receptor 1A (HTR1A, Homo sapiens, UniProt P08908)	ligand displacement	–	radioligand	10 µM	inhibition	1.73%
Cc1nc(CSc2nc(-c3ccc(C(C)(C)C)cc3)n[nH]2)cs1	Fibroblast growth factor 14	thermal stability	–	–	25 µM	ΔTm	0.3 °C
CCCCC(=O)Nc1ccc(-c2ccc3ncn(CCC)c(=O)c3c2)cn1	Mitogen-activated protein kinase kinase kinase 13 (MAP3K13, Homo sapiens, UniProt O43283)	binding	–	competition with immobilised ligand	0.5 µM	remaining binding	94%
CC(=O)Nc1ccc(S(=O)(=O)N2CCN(CC(O)COc3ccc4ccccc4c3)CC2)cc1 (stereo not shown)	Fibroblast growth factor 14	binding	–	SPR	–	kon	4290 M⁻¹ s⁻¹
C#Cc1cc(-c2cc(Nc3nc(N[C@@H](C)c4ccc(F)cn4)ncc3Cl)n[nH]2)ccc1C=O	TAOK2	enzyme activity	inhibitor	–	0.2 µM	inhibition	3.89%
COc1ccc2oc(-c3ccc4nc(N)oc4c3)c/c(=N\c3ccccc3NC(=O)CCN)c2c1	Phosphatidylinositol 4-phosphate 3-kinase C2 domain-containing subunit alpha (PIK3C2A, Homo sapiens, UniProt O00443)	binding	–	–	1 µM	remaining binding	101%
Cc1cccc(NC(=O)Cn2cc(CO)c3ccccc32)c1	Fibroblast growth factor 14	binding	–	SPR	–	kon	8900 M⁻¹ s⁻¹
